The term Ki denotes the equilibrium dissociation constant of an inhibitor or competing ligand from its target. Read a high Ki as a looser hold on the target. A word on the IC50: it is the midpoint of a concentration-inhibition curve. A higher IC50 goes with weaker potency in that assay.

Molecules are shown by their SMILES. A value given as a limit tells only on which side of the number the result lay.

Assay [1] deals with T1, Melanin-concentrating hormone receptor 1 (Homo sapiens, UniProt Q99705). Briefly: Antagonist activity at MCH1R. Type of assay: functional. In short, it runs like this: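 MCH-1 receptor-expressing CHO cells seeded 24 h before (5000 cells/well), loaded with calcium assay kit containing 10 mM probenicide for 90 min at 37 °C, 5% CO2. Serial dilutions of compound added, 20 min at room temperature in the dark, then submaximal MCH challenge; intracellular calcium change recorded on FLIPR III.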

Assay [2] concerns the target T1, Melanin-concentrating hormone receptor 1. Briefly: Antagonist activity at MCH1R by [35S]GTPgammaS binding assay. The assay is classed as functional. In general terms: Binding of GTPγS marks nucleotide exchange on a G protein.
Assay [3] shares this target.

T1 sequence (Q99705 whole entry): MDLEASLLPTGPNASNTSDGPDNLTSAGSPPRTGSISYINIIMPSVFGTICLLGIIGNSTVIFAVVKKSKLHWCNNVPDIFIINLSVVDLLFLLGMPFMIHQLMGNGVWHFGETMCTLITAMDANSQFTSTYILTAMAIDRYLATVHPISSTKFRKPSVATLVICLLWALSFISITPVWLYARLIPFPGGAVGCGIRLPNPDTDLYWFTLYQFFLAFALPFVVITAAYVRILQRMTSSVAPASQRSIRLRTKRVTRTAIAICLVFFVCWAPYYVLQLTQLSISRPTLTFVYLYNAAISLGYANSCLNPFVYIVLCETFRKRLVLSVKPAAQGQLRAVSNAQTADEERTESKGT

Molecule `O=c1cc(/C=C/c2ccccc2)ccn1-c1ccc(OCCN2CCCC2)cc1` returned an Activity in assay [1] of 1.5 nM.
In assay [1], `COc1cc(-c2cnc3[nH]c(-c4ccc(Cl)cc4)cn3c2=O)ccc1OCCN1CCCC1` yielded a Ki of 77 nM.
As for `CN(C)CCOc1ccc(-n2ccn(-c3ccc(Oc4ccccc4)cc3)c2=O)cc1`, in assay [1], the IC50 is over 100 nM.
For the molecule `CN(C)CC1CCc2cc(NC(=O)c3ccc(-c4ccc(F)cc4)cc3)ccc2C1` (centres undefined), in assay [2], the IC50 was 19 nM.
In turn, `COc1cc(-n2ccnc(NCCc3ccccc3)c2=O)ccc1OCCN1CCCC1` had an IC50 in assay [3] of 45.7 nM.
`Cn1cc(CCN2CCCC2)c2ccc(-n3ccc4nc(-c5ccc(Cl)cc5)sc4c3=O)cc21`: in assay [1], the affinity corresponds to a Ki of 3.16 nM.
As to `C(=C\c1ccc(-c2nnc(CSCCOc3ccccc3)o2)cc1)/CN1CCCC1`, the Activity in assay [1] was 1.9 nM.
In assay [3], `COc1cc(-n2ccnc(OCCc3ccccc3)c2=O)ccc1OCCN1CCCC1` gave an IC50 of 83.2 nM.
Regarding `COc1cc(-n2ccnc(CCCc3ccccc3)c2=O)ccc1OCCN1CCCC1`, the IC50 in assay [3] is 105 nM.
On to `COc1cc(-n2nnc3cc(-c4ccc(Cl)cc4)sc3c2=O)ccc1N1CC[C@@H](O)C1`, for which the IC50 in assay [1] was over 5000 nM.
On to `CC(C)N(C)c1nc2cc(-c3noc(COCc4ccc(Cl)cc4)n3)ccc2[nH]1`, for which, in assay [1], the IC50 was 7 nM.
As to `CN[C@@H]1CCN(c2ccc(-n3ccc4cc(-c5ccc(C(F)(F)F)cc5)sc4c3=O)cn2)C1`, in assay [1], the affinity, expressed as Ki, was 3.3 nM.
On to `COc1cc(-n2cnc3cc(-c4ccccc4)ccc3c2=O)ccc1OCCN1CCCC1`, for which, in assay [1], the Activity came out at 2.1 nM.
`CCN(CC)Cc1ccc2c(c1)CCC(N1CCN(CCc3ccc(F)cc3)CC1=O)C2` (centres undefined) showed a Ki in assay [1] of 3 nM.

The values are drawn from ChEMBL document CHEMBL1153986, “Novel approach for chemotype hopping based on annotated databases of chemically feasible fragments and a prospective case study: new melanin concentrating hormone antagonists” (J Med Chem, 2009).
